Results from different studies.
Protocols differ between the studies behind these lines.
ALK: ALK tyrosine kinase receptor (ALK, Homo sapiens, UniProt Q9UM73)
ALK L1196M: ALK tyrosine kinase receptor (ALK, Homo sapiens, UniProt Q9UM73, L1196M)
ALK C1156Y: ALK tyrosine kinase receptor (ALK, Homo sapiens, UniProt Q9UM73, C1156Y)

| Compound | target | test | conditions | remaining binding |
| --- | --- | --- | --- | --- |
| COc1ccc2c(c1)O[C@H](c1ccc(OC)c(OC)c1)C[C@@H]2NC(=O)C1(c2ccc3c(c2)OC(F)(F)O3)CC1 | ALK | cell-free assay, competition with immobilised ligand | 1 µM | 100% |
| c1cncc(-c2cccc(Nc3nccc(NC4CCCCC4)n3)c2)c1 | ALK | binding, competition with immobilised ligand | 10 µM | 62% |
| C[C@@H]1CN(c2cc(-c3nn(C)c4ccc(OC5(C)CC5)cc34)ncn2)C[C@H](C)O1 | ALK L1196M | cell-free assay, competition with immobilised ligand | 1 µM | 98% |
| C[C@@H]1CCN(c2nccc(-c3cnn4ncccc34)n2)C1 | ALK C1156Y | binding | 1 µM | 91% |
| C[C@@H]1CN(c2cc(-c3n[nH]c4ccc(OC5(C)CC5)cc34)ncn2)C[C@H](C)O1 | ALK | cell-free assay, competition with immobilised ligand | 0.1 µM | 65% |
| C[C@@H]1CN(c2ccc3ncc(-c4ccc5[nH]nc(C6CC6)c5c4)n3n2)C[C@H](C)O1 | ALK | binding, competition with immobilised ligand | 0.5 µM | 80% |
| O=C(NCCCN1CCOCC1)c1ccc(Nc2nccc(-c3cc4ccccc4s3)n2)cc1 | ALK | binding, competition with immobilised ligand | 1 µM | 100% |
| c1cnn2ncc(-c3ccnc(N4CCC45COC5)n3)c2c1 | ALK C1156Y | binding | 1 µM | 73% |
| O=C(c1ccc(Nc2ncc(Cl)c(-c3ccc(Cl)s3)n2)cc1)N1CCC(N2CCCC2)CC1 | ALK C1156Y | binding, competition with immobilised ligand | 1 µM | 38% |
| COc1ccnn2ncc(-c3ccnc(N(C)C)n3)c12 | ALK | binding | 1 µM | 96% |
| Cc1cnc(Nc2ccc(C(=O)N3CCC(N4CCCC4)CC3)cc2)nc1-c1cc2ccccc2s1 | ALK | binding, competition with immobilised ligand | 1 µM | 42% |
| O=C(Nc1c[nH]nc1C(=O)NC1CCNCC1)c1cc(F)cc(F)c1 | ALK | binding, competition with immobilised ligand | 1 µM | 91% |
| O=C(c1ccc(Nc2nccc(-c3cc4ccccc4s3)n2)cc1)N1CCC(N2CCCC2)CC1 | ALK | binding, competition with immobilised ligand | 1 µM | 84% |
| COc1ncc2cc3ccccc3nc2c1C#N | ALK C1156Y | cell-free assay, competition with immobilised ligand | 5 µM | 96% |
| CO[C@H]1CC[C@H](CNc2ccc(S(=O)(=O)NC(=O)c3ccc(N4CCN(CC5=C(c6ccc(Cl)cc6)CC(C)(C)CC5)CC4)cc3Oc3cnc4[nH]ccc4c3)cc2[N+](=O)[O-])CC1 | ALK C1156Y | cell-free assay, competition with immobilised ligand | 1 µM | 100% |
| CNC(=O)[C@@H]1CC[C@@H](n2c(-c3ccc4cnccc4c3)nc3ccc(C(=O)NCc4cccc(C(N)=O)c4)cc32)C1 | ALK C1156Y | binding, competition with immobilised ligand | 1 µM | 100% |
| Cc1cnn2ncc(-c3ccnc(N(C)C)n3)c2c1 | ALK C1156Y | binding | 1 µM | 100% |
| C[C@@H](c1ccc(-n2cnc3c(N)ncnc32)cc1)N1CCc2nn(C)c(Cc3ccccc3)c2C1=O | ALK L1196M | binding, competition with immobilised ligand | 0.1 µM | 60% |

| Compound | target | test | conditions | remaining binding |
| --- | --- | --- | --- | --- |
| CO[C@@H](C)c1c(Nc2ccc([C@H](N(C)C(=O)C3CCS(=O)(=O)CC3)C(F)(F)F)cc2)cnc2cc(Cl)nn12 | ALK C1156Y | cell-free assay, competition with immobilised ligand | 1 µM | 89% |
| CCN1CCN(Cc2ccc(C(=O)Nc3ccc(C)c(Oc4ccc5c(c4)CC(=O)N5)c3)cc2C(F)(F)F)CC1 | ALK | binding, competition with immobilised ligand | 1 µM | 100% |
| CN(C)c1nccc(-c2cnn3ncccc23)n1 | ALK C1156Y | binding | 1 µM | 71% |
| O=C(NCCCN1CCOCC1)c1ccc(Nc2ncc(Cl)c(-c3ccc(Cl)s3)n2)cc1 | ALK C1156Y | binding, competition with immobilised ligand | 1 µM | 61% |
| O=C(NCC1CCOCC1)c1n[nH]cc1NC(=O)c1c(F)cccc1F | ALK C1156Y | binding, competition with immobilised ligand | 1 µM | 99% |
| COc1cnc(Nc2cccc(S(N)(=O)=O)c2)nc1N1CCN(c2ccccc2)C(=O)C1 | ALK C1156Y | binding, competition with immobilised ligand | 1 µM | 96% |
| C[C@H](c1ccc(F)cc1)N(Cc1cccc(C(=O)O)c1)C(=O)c1cnc2ccccc2c1 | ALK L1196M | cell-free assay, competition with immobilised ligand | 1 µM | 76% |
| CC1CCCN1c1nccc(-c2cnn3ncccc23)n1 (stereo not drawn) | ALK L1196M | binding | 1 µM | 85% |
| CN1CCN(c2ccc(Nc3nccc(-c4cccc([N+](=O)[O-])c4)n3)cc2C(F)(F)F)CC1 | ALK L1196M | binding | 10 µM | 76% |
| CCCCN(CCCC)C(=O)CN1C[C@H](c2cc(OC)c3c(c2)OCO3)[C@@H](C(=O)O)[C@@H]1CC(C)(C)CCC | ALK C1156Y | cell-free assay, competition with immobilised ligand | 1 µM | 100% |
| F[C@@H]1CCN(c2nccc(-c3cnn4ncccc34)n2)C1 | ALK C1156Y | binding | 1 µM | 100% |
| COc1cnc(Nc2cccc(S(N)(=O)=O)c2)nc1N1CCN(c2ccccc2)CC1 | ALK | binding, competition with immobilised ligand | 1 µM | 78% |
| C=CC(=O)N1CCC(C(=O)NCC(=O)N2CCN(c3nc(-c4cnc(N)nc4C(F)F)nc(N4CCOCC4)n3)CC2)CC1 | ALK | binding, competition with immobilised ligand | 1 µM | 71% |
| CN(c1nccc(-c2cnn3ncccc23)n1)C1CC1 | ALK L1196M | binding | 1 µM | 100% |
| O=C(c1ccc(Nc2ncc(Cl)c(-c3cc4ccccc4s3)n2)cc1)N1CCC(N2CCCC2)CC1 | ALK C1156Y | binding, competition with immobilised ligand | 1 µM | 59% |
| Nc1ncc2c(n1)-c1c([nH]c3ccc(C#CC4CC4)cc13)CCCC2 | ALK | binding, competition with immobilised ligand | 1 µM | 95% |
| O=C(NCc1ncc(C(F)(F)F)cc1Cl)c1ccc2c(c1)C1(CCS(=O)(=O)CC1)[C@H](C1CC1)N2S(=O)(=O)c1ccc(F)cc1 | ALK C1156Y | cell-free assay, competition with immobilised ligand | 1 µM | 82% |
| CN1CCN(c2ccc(Nc3nccc(-c4ccccc4)n3)cc2C(F)(F)F)CC1 | ALK C1156Y | binding | 10 µM | 60% |
